pEC50: −log10 of the molar value.
biological target: hERG (KCNH2) (Homo sapiens, UniProt Q12809); assay: Inhibition of human ERG at 10 uM by Tracer Red dye based fluorescence polarization assay relative to control; settings: probe Tracer Red dye
Sequence (Q12809 whole entry): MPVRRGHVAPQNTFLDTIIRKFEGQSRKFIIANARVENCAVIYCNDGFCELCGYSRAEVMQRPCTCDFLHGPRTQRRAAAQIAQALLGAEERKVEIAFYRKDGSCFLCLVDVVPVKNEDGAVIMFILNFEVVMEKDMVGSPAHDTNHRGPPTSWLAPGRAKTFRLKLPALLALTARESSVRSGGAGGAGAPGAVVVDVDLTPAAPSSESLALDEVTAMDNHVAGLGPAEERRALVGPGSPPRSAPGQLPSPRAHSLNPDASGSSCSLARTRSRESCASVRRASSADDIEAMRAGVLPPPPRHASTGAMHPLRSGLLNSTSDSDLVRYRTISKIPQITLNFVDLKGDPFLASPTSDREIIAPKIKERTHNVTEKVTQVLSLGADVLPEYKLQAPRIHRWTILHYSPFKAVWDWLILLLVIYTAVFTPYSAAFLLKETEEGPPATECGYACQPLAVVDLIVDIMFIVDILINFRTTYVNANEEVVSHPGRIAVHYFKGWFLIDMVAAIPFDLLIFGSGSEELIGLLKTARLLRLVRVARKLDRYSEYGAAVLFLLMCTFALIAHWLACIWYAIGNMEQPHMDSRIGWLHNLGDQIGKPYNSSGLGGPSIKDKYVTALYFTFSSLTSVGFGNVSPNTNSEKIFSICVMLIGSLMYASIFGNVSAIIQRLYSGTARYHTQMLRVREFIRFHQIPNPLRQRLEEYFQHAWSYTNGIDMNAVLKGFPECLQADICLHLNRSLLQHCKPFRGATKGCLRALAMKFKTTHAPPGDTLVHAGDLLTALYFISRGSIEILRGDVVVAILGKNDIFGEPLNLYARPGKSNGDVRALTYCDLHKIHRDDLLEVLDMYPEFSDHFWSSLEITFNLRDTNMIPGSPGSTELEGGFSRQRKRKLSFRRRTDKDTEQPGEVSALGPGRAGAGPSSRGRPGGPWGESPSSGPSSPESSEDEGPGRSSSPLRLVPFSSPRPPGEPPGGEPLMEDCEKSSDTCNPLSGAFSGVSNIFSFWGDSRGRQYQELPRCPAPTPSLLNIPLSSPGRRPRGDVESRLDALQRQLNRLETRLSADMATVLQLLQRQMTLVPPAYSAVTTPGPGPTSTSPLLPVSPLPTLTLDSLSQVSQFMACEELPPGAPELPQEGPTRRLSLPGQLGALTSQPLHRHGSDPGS

| SMILES | inhibition at 10 µM [%] |
| --- | --- |
| COc1cccc(/C=C/C(=O)c2ccc(OC)cc2O)c1 | 13.6 |
| COc1cccc(/C=C/C(=O)c2cc(OC)ccc2O)c1 | 17.6 |

tested on: Trypanosoma cruzi; assay: Anti-parasitic activity against Trypanosoma cruzi Y promastigotes infected in HG39 cells by qPCR analysis; format: functional, cell-based; settings: in the assay text read “trypomastigotes” for “promastigotes”
Procedure, shortened: (§1)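 Confluent HG39 cells (3 x 10^6 per well) infected at a 1:1 ratio with blood-derived T. cruzi Y strain trypomastigotes. Growth inhibition was read as parasite gDNA by TaqMan probe-based quantitative real-time PCR.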

| SMILES | pEC50 |
| --- | --- |
| COc1cccc(/C=C/C(=O)c2ccc(OC)cc2O)c1 | > 5.00 |

tested on: 786-0; assay: Mitochondrial toxicity in human 786-O cells at 10 uM by mitotracker red chloromethyl-Xrosamine staining based-uptake method relative to control; format: cell-based; settings: 786-0, 10 µM
Procedure, shortened: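 786-O renal carcinoma cells kept in RPMI-1640 with 2 mM glutamine, 10% v/v FCS, streptomycin 100 µg/ml and penicillin G 100 U/ml. Mitochondrial toxicity monitored by MitoTracker Red CMXRos uptake with high-content imaging.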

| SMILES | Activity [%] |
| --- | --- |
| COc1cccc(/C=C/C(=O)c2ccc(OC)cc2O)c1 | -2.9 |
| COc1cccc(/C=C/C(=O)c2cc(OC)ccc2O)c1 | 13.4 |

tested on: Trypanosoma brucei brucei; assay: Anti-parasitic activity against bloodstream form of Trypanosoma brucei brucei Lister 427 after 72 hrs by resazurin-based assay; format: functional; settings: Lister 427, 72 h
Procedure, shortened: (§2)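 Bloodstream-form T. brucei, modified resazurin-based viability assay. EC50 is the arithmetic mean of at least two independent determinations, each run in triplicate.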

| SMILES | pEC50 |
| --- | --- |
| COc1cccc(/C=C/C(=O)c2ccc(OC)cc2O)c1 | 5.47 |
| COc1cccc(/C=C/C(=O)c2cc(OC)ccc2O)c1 | 5.68 |

biological target: CYP3A4 (Homo sapiens, UniProt P08684); assay: Inhibition of human CYP3A4 expressed in baculovirus-infected insect cells at 10 uM using Luciferin-PFBE as substrate in presence of NADPH by P450-Glo luminescence assay relative to control; format: ADME; settings: probe Luciferin-PFBE
Sequence (P08684 whole entry): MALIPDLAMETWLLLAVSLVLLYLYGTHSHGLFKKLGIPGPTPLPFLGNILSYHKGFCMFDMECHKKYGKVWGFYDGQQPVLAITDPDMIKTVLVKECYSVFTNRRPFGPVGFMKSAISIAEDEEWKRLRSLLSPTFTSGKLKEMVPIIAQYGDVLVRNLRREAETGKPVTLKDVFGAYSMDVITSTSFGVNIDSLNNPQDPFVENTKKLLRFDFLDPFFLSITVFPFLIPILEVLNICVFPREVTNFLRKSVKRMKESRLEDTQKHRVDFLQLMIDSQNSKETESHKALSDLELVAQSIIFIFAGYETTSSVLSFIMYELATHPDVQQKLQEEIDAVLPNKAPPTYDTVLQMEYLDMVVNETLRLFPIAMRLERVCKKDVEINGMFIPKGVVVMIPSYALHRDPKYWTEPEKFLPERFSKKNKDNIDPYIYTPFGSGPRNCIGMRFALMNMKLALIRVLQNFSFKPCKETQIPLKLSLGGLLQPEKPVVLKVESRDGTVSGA

| SMILES | inhibition at 10 µM [%] |
| --- | --- |
| COc1cccc(/C=C/C(=O)c2ccc(OC)cc2O)c1 | -8.3 |
| COc1cccc(/C=C/C(=O)c2cc(OC)ccc2O)c1 | 14.3 |

tested on: not listed separately; assay: Selectivity index, ratio of CC50 for human THP1 cells to EC50 for anti-parasitic activity against bloodstream form of Trypanosoma brucei brucei Lister 427; format: toxicity; settings: THP-1 cells, read-out: Ratio CC50/EC50
Procedure, shortened: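 SI = CC50 in PMA-differentiated THP-1 macrophages (MTT) divided by the antiparasitic EC50.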

| SMILES | selectivity ratio |
| --- | --- |
| COc1cccc(/C=C/C(=O)c2ccc(OC)cc2O)c1 | ≥ 7 |
| COc1cccc(/C=C/C(=O)c2cc(OC)ccc2O)c1 | ≥ 12 |

tested on: Trypanosoma brucei brucei; assay: Anti-parasitic activity against bloodstream form of Trypanosoma brucei brucei Lister 427 at 10 uM after 72 hrs by resazurin-based assay relative to control; format: functional; settings: Lister 427, 72 h; procedure, shortened: as §2

| SMILES | inhibition at 10 µM [%] |
| --- | --- |
| COc1cccc(/C=C/C(=O)c2ccc(OC)cc2O)c1 | 100 |
| COc1cccc(/C=C/C(=O)c2cc(OC)ccc2O)c1 | 100 |

biological target: CYP2C19 (Homo sapiens, UniProt P33261); assay: Inhibition of human CYP2C19 expressed in baculovirus-infected insect cells at 10 uM using Luciferin-H EGE as substrate in presence of NADPH by P450-Glo luminescence assay relative to control; format: ADME; settings: probe Luciferin-H EGE
Procedure, shortened: (§3)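 CYP enzymes as microsomal preparations from baculovirus-infected insect cells, run on the P450-Glo luminogenic substrate platform. A fall in light output indicates inhibition.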

Chain of CYP2C19 (P33261 whole entry): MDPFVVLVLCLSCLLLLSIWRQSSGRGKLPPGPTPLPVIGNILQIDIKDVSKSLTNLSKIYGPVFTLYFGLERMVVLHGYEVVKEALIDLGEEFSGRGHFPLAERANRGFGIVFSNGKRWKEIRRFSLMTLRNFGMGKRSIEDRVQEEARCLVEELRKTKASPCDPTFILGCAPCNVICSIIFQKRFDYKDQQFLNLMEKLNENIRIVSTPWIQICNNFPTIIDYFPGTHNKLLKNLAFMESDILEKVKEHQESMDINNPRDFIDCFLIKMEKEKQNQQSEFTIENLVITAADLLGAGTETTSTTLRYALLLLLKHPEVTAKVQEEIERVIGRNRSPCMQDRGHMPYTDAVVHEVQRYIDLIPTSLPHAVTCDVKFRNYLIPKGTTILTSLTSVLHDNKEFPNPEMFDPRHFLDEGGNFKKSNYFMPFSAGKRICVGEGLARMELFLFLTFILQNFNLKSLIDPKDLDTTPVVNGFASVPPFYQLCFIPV

| SMILES | inhibition at 10 µM [%] |
| --- | --- |
| COc1cccc(/C=C/C(=O)c2ccc(OC)cc2O)c1 | 63.5 |
| COc1cccc(/C=C/C(=O)c2cc(OC)ccc2O)c1 | 69.6 |

biological target: CYP2C9 (Homo sapiens, UniProt P11712); assay: Inhibition of human CYP2C9 expressed in baculovirus-infected insect cells at 10 uM using Luciferin-H as substrate in presence of NADPH by P450-Glo luminescence assay relative to control; settings: probe Luciferin-H
Sequence (P11712 whole entry): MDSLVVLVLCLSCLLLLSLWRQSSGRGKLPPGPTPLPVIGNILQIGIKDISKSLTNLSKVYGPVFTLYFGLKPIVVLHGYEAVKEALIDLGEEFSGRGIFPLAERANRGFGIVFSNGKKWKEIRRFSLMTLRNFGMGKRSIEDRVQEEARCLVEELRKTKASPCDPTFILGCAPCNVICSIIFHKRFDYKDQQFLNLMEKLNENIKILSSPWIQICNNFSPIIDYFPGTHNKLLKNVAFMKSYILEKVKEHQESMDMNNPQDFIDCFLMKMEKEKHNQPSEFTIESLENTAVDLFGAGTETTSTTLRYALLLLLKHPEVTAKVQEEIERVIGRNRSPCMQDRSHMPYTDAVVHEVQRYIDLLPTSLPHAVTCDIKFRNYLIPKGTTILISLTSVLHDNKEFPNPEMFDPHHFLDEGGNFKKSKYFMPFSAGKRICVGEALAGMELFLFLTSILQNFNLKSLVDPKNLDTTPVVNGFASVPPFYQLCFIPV

| SMILES | inhibition at 10 µM [%] |
| --- | --- |
| COc1cccc(/C=C/C(=O)c2ccc(OC)cc2O)c1 | 47.4 |
| COc1cccc(/C=C/C(=O)c2cc(OC)ccc2O)c1 | -31.7 |

tested on: not listed separately; assay: Cytotoxicity against human THP1 cells by MTT assay; format: cell-based; settings: THP-1 cells
Procedure, shortened: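 THP-1 cells differentiated to macrophages with PMA, viability read by colorimetric MTT. CC50 and NOAEL are the arithmetic mean of at least two independent determinations, each run in triplicate.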

| SMILES | CC50 [µM] |
| --- | --- |
| COc1cccc(/C=C/C(=O)c2ccc(OC)cc2O)c1 | > 25 |
| COc1cccc(/C=C/C(=O)c2cc(OC)ccc2O)c1 | > 25 |

biological target: CYP2D6 (Homo sapiens, UniProt P10635); assay: Inhibition of human CYP2D6 expressed in baculovirus-infected insect cells at 10 uM using Luciferin-ME EGE as substrate in presence of NADPH by P450-Glo luminescence assay relative to control; format: ADME; settings: probe Luciferin-ME EGE; procedure, shortened: as §3
Sequence (P10635 whole entry): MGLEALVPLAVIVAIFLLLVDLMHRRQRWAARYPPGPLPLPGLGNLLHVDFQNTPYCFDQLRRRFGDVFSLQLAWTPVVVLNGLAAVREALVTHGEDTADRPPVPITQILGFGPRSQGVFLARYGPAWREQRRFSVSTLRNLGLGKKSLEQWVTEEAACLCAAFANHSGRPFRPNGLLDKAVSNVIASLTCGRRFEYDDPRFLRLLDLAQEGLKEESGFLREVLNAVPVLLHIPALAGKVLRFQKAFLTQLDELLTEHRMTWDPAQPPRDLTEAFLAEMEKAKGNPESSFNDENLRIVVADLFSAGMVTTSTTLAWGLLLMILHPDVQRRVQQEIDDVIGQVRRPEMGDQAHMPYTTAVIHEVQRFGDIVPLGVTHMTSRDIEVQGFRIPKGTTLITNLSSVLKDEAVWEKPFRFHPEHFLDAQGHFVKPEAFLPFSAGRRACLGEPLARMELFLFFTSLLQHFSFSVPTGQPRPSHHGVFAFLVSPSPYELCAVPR

| SMILES | inhibition at 10 µM [%] |
| --- | --- |
| COc1cccc(/C=C/C(=O)c2ccc(OC)cc2O)c1 | 58 |
| COc1cccc(/C=C/C(=O)c2cc(OC)ccc2O)c1 | 52.2 |

tested on: Leishmania infantum; assay: Anti-parasitic activity against Leishmania infantum amastigotes infected in human THP1 cells at 50 uM after 5 days by Giemsa staining based assay relative to control; format: functional, cell-based; settings: THP-1, 120 h
Procedure, shortened: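 Intracellular L. infantum amastigotes in host cells, imaged by high-content automated imaging. Host cell number, infected cells and parasites per infected cell were counted. Infection Ratio = infected cells / total cells.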

| SMILES | inhibition at 50 µM [%] |
| --- | --- |
| COc1cccc(/C=C/C(=O)c2ccc(OC)cc2O)c1 | 21 |
| COc1cccc(/C=C/C(=O)c2cc(OC)ccc2O)c1 | 14 |

tested on: not listed separately; assay: Cytotoxicity against human […] cells assessed as cell growth at 10 uM by Cell titer-Glo assay relative to control; format: cell-based; settings: WI-38 cells, read-out: Activity
Procedure, shortened: (§4)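 A549 and WI-38 cells grown in DMEM with 10% v/v FCS, streptomycin 100 µg/ml and penicillin G 100 U/ml. Cell number read as cellular ATP by CellTiter-Glo luminescence. Growth 60–100% scored non-cytotoxic, 0–60% cytostatic, below 0 cytotoxic.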

| SMILES | viability at 10 µM [%] |
| --- | --- |
| COc1cccc(/C=C/C(=O)c2ccc(OC)cc2O)c1 | 63 |
| COc1cccc(/C=C/C(=O)c2cc(OC)ccc2O)c1 | 87.5 |

tested on: not listed separately; assay: Lipophilicity, log P of the compound; format: physicochemical; settings: octanol/water

| SMILES | logP |
| --- | --- |
| COc1cccc(/C=C/C(=O)c2ccc(OC)cc2O)c1 | 3.86 |
| COc1cccc(/C=C/C(=O)c2cc(OC)ccc2O)c1 | 3.87 |

tested on: Trypanosoma cruzi; assay: Anti-parasitic activity against Trypanosoma cruzi Y promastigotes infected in HG39 cells at 10 uM by qPCR analysis relative to control; format: functional, cell-based; settings: in the assay text read “trypomastigotes” for “promastigotes”; procedure, shortened: as §1

| SMILES | inhibition at 10 µM [%] |
| --- | --- |
| COc1cccc(/C=C/C(=O)c2ccc(OC)cc2O)c1 | 74 |
| COc1cccc(/C=C/C(=O)c2cc(OC)ccc2O)c1 | 28 |

tested on: not listed separately; assay: Cytotoxicity against human A549 cells assessed as cell growth at 10 uM by Cell titer-Glo assay relative to control; format: cell-based; settings: read-out: Activity; procedure, shortened: as §4

| SMILES | viability at 10 µM [%] |
| --- | --- |
| COc1cccc(/C=C/C(=O)c2ccc(OC)cc2O)c1 | 110 |
| COc1cccc(/C=C/C(=O)c2cc(OC)ccc2O)c1 | 116 |

biological target: Aurora kinase B (Homo sapiens, UniProt Q96GD4); assay: Inhibition of N-terminal-GST-tagged recombinant full length human Aurora B expressed in baculovirus infected Sf9 cells at 10 uM using native Swine Myelin Basic Protein as substrate measured after 60 mins by ADP-Glo assay relative to control; settings: probe native Swine Myelin Basic Protein
Procedure, shortened: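 Aurora B kinase activity measured by ADP-Glo, which detects ADP formed through a coupled luciferase luminescence read-out.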

Chain of Aurora kinase B (Q96GD4 whole entry): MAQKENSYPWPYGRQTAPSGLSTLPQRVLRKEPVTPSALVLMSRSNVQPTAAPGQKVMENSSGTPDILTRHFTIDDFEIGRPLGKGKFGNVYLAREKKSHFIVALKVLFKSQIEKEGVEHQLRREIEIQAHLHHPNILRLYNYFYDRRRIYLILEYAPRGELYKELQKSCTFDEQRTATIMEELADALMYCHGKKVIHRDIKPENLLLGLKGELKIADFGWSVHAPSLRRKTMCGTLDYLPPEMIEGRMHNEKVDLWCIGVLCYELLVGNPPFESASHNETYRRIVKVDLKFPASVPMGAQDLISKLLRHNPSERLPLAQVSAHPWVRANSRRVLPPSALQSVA

| SMILES | inhibition at 1 h, 10 µM [%] |
| --- | --- |
| COc1cccc(/C=C/C(=O)c2ccc(OC)cc2O)c1 | -10.6 |
| COc1cccc(/C=C/C(=O)c2cc(OC)ccc2O)c1 | -15.1 |

biological target: T1, CYP1A2 (Homo sapiens, UniProt P05177); assay: Inhibition of human CYP1A2 expressed in baculovirus-infected insect cells at 10 uM using Luciferin-1A2 as substrate in presence of NADPH by P450-Glo luminescence assay relative to control; format: ADME; settings: probe Luciferin-1A2; procedure, shortened: as §3
T1 sequence (P05177 whole entry): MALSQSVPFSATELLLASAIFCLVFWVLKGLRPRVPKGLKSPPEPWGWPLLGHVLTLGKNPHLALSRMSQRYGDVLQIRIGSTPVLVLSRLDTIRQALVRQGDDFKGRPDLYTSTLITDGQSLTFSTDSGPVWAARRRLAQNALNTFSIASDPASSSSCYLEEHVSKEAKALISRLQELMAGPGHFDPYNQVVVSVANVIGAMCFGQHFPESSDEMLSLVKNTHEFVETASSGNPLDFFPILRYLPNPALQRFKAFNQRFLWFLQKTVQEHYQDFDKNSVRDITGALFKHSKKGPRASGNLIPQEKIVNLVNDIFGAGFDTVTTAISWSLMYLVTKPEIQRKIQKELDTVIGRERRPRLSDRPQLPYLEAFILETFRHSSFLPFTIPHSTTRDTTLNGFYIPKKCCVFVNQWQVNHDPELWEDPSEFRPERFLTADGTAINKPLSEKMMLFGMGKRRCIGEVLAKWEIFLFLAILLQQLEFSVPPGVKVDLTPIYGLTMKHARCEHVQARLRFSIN

| SMILES | inhibition at 10 µM [%] |
| --- | --- |
| COc1cccc(/C=C/C(=O)c2ccc(OC)cc2O)c1 | 75.4 |
| COc1cccc(/C=C/C(=O)c2cc(OC)ccc2O)c1 | 84.2 |

Source: ChEMBL document CHEMBL3997782, “Methoxylated 2'-hydroxychalcones as antiparasitic hit compounds” (Eur J Med Chem, 2017)
